Article PMC3225805 (Chemistry & biology, 2011)
Like-named read-outs stand apart in the source and are kept apart here.

What was measured:
Assay type in all cases: biochemical
[1] = target: T1, VLuc (Vibrio fischeri luciferase) (Aliivibrio fischeri, UniProt P19907); experiment: luminescence inhibition, 1536-well CRC, FMN reductase-coupled; settings: read-out: VLuc; 0.1 M sodium phosphate pH 7.0, 0.005% decanal, 0.1 mM NADH, 2 μM FMN, 0.1% BSA; partially purified enzyme
T1 sequence (P19907 1-354): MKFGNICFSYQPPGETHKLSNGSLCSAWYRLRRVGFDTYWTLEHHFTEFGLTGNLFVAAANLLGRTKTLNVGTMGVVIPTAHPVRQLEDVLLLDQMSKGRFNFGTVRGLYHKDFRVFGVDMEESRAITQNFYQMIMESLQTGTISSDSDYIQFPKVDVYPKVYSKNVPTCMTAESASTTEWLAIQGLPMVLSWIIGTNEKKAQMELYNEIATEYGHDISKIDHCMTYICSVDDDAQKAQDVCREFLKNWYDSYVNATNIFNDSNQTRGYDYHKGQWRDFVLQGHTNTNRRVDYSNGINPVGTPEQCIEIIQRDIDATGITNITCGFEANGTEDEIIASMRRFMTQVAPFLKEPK
T1 sequence (P19908 1-326 partner): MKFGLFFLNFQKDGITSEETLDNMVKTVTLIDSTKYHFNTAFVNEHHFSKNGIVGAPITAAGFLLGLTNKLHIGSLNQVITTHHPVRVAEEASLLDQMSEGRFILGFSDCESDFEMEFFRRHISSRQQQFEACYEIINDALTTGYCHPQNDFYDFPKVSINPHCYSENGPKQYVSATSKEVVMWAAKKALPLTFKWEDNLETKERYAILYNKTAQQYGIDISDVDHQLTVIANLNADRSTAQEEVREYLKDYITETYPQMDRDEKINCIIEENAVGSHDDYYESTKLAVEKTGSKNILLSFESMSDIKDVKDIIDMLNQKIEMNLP

[2] = target: T2, LmLuc (Luciola mingrelica luciferase) (Luciola mingrelica, UniProt Q26304); experiment: luminescence inhibition, 1536-well CRC
T2 sequence (Q26304 1-548): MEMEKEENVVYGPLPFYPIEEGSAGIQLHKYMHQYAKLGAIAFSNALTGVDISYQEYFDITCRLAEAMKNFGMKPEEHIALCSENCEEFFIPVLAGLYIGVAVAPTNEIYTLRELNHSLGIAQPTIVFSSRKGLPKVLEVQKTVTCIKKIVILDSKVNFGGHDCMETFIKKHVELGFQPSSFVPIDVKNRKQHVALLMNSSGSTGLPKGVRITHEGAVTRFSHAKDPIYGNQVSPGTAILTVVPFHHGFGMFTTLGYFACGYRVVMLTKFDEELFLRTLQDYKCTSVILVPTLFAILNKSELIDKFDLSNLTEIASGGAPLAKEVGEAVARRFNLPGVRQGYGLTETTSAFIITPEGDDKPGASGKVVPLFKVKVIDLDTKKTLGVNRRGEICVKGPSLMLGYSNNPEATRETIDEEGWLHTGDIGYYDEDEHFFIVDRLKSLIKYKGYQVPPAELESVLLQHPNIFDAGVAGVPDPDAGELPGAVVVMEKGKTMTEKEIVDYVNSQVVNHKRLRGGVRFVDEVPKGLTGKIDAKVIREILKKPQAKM
How it was run: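 Luciola mingrelica luciferase at 5 nM final in 1536-well format, run by the same protocol as the Photinus enzyme with 10 μM D-luciferin and 10 μM ATP. Luminescence is read over a test-compound titration. IC50 comes from curve fitting and is given as mean ±SD of at least 4 determinations.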

[3] = target: T3, RLuc (Renilla reniformis luciferase) (Renilla reniformis, UniProt P27652); experiment: luminescence inhibition, 1536-well CRC; settings: read-out: % inhibition at 57 μM (inactive)
T3 sequence (P27652 1-311): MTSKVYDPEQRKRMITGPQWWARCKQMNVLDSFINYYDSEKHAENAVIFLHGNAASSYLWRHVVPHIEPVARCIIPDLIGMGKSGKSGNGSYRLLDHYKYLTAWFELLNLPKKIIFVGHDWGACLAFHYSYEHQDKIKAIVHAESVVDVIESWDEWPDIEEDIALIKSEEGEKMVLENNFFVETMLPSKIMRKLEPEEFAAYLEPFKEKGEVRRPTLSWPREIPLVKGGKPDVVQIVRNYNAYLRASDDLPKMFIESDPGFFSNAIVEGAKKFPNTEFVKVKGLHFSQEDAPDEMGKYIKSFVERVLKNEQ

[4] = target: T4, FLuc (Photinus pyralis luciferase) (Photinus pyralis, UniProt P08659); experiment: luminescence inhibition, 1536-well CRC
T4 sequence (P08659 whole entry): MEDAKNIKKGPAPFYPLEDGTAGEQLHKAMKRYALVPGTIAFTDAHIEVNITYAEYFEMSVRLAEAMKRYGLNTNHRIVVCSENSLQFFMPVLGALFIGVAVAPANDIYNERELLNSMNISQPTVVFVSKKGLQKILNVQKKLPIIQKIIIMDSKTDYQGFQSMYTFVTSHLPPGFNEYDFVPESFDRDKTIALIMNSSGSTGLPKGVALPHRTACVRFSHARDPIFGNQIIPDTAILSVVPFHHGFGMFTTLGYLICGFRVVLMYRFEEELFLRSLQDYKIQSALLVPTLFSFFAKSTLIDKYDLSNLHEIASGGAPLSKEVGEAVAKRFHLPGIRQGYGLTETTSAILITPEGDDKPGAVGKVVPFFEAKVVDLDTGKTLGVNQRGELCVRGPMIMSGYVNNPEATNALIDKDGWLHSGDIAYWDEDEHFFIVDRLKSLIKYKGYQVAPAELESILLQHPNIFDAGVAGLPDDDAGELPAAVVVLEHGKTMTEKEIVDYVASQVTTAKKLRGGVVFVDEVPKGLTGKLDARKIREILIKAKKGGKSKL
How it was run: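 Purified wild-type Photinus pyralis luciferase in 1536-well format, with 10 μM D-luciferin and 10 μM ATP as substrates. Luminescence is read across a concentration titration of test compound. IC50 comes from the fitted concentration-response curve and is given as mean ±SD of at least 4 determinations.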

[5] = target: T3, RLuc (Renilla reniformis luciferase); experiment: luminescence inhibition, 1536-well CRC
How it was run: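 Renilla reniformis luciferase in 1536-well format with 5 μM coelenterazine as substrate. Luminescence is measured over a test-compound concentration series. IC50 is taken from the fitted concentration-response curve and given as mean ±SD of at least 4 determinations.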

[6] = target: T2, LmLuc (Luciola mingrelica luciferase); experiment: luminescence inhibition, 1536-well CRC; settings: read-out: % inhibition at 57 μM (inactive)
[7] = target: T4, FLuc (Photinus pyralis luciferase); experiment: luminescence inhibition, 1536-well CRC; settings: read-out: % inhibition at 57 μM (inactive)
[8] = read-out: LmLuc, 10 μM D-luciferin and ATP, 5 nM enzyme
[9] = read-out: FLuc, 10 μM D-luciferin and ATP

## O=C1O/C(=C\c2ccc(O)cc2)C(O)=C1c1ccc(O)cc1 [compound 1, aspulvinone E]
[1]
  IC50: > 57 µM
[2]
  IC50: 3.6 ± 1.1 µM
[3]
  inhibition at 57 µM: < 20%
[4]
  IC50: 1.4 ± 1.6 µM

## CC(C)(O)[C@H]1Cc2cc(/C=C3\OC(=O)C(c4ccc5c(c4)C[C@H](C(C)(C)O)O5)=C3O)ccc2O1 [compound 5, aspulvinone J-CR]
[1]
  IC50: 6.5 ± 3.3 µM
[5]; read-out: RLuc, 5 μM coelenterazine
  IC50: > 57 µM
[2]; [8]
  IC50: 0.1 ± 0.03 µM

## COC(=O)[C@@]1(Cc2ccc(O)c(CC=C(C)C)c2)OC(=O)C(O)=C1c1ccc(O)cc1 [compound 10, butyrolactone I]
[6]
  inhibition at 57 µM: < 20%
[5]
  IC50: > 57 µM
[7]
  inhibition at 57 µM: < 20%

## COC(=O)[C@]1(Cc2ccc(O)c(CC3OC3(C)C)c2)OC(=O)C(O)=C1c1ccc(O)cc1 (stereo partly drawn) [compound 11, butyrolactone III]
[6]
  inhibition at 57 µM: < 20%
[3]
  inhibition at 57 µM: < 20%
[7]
  inhibition at 57 µM: < 20%

## aspulvinone F [compound 2]
[5]; read-out: Ultra, 5 μM coelenterazine
  IC50: > 57 µM
[2]; [8]
  IC50: 2.5 ± 0.5 µM
[4]; [9]
  IC50: 3.6 ± 1.5 µM

## aspulvinone I-CR [compound 4]
[1]
  IC50: 12 ± 2.3 µM
[2]; [8]
  IC50: 0.5 ± 0.2 µM
[4]; [9]
  IC50: 0.72 ± 0.4 µM

## aspulvinone M-CR [compound 8]
[1]
  IC50: 18 ± 8 µM
[2]; [8]
  IC50: 5.3 ± 5.9 µM
[4]; [9]
  IC50: 1.7 ± 1.6 µM

## benzofuran [compound 12]
[2]; [8]
  IC50: 14.8 ± 2.8 µM
[4]; [9]
  IC50: 18.6 ± 8.8 µM
